These results are taken from ChEMBL document CHEMBL1148390, “Structural analysis and optimization of NK(1) receptor antagonists through modulation of atropisomer interconversion properties” (J Med Chem, 2004).

In one data set the target is T1, Substance-K receptor (Homo sapiens, UniProt P21452).
T1 sequence (P21452 whole entry): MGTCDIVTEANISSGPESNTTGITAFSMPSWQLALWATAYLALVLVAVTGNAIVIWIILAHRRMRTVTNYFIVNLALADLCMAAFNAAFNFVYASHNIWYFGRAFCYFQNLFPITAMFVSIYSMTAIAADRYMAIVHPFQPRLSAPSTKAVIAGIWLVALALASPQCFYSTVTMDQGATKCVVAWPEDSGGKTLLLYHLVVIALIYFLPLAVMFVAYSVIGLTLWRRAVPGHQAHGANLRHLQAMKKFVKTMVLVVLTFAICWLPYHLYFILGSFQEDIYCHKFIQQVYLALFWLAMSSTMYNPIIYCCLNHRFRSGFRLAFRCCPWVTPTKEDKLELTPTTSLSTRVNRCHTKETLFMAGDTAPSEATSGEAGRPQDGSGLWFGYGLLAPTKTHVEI
The data set can be described thus: In vitro binding affinity towards human Tachykinin receptor 2 was determined by using [125I]NKA as a radioligand. In outline: (§1)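 Human tachykinin receptors stably expressed in mouse erythroleukemia (MEL) cells; NK3 construct differs from genomic sequence at AA439 (Cys vs Phe). Radioligand displacement: [3H]SP for NK1, [125I]NKA for NK2, [125I]MePheNKB for NK3; n ≥ 2 determinations.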

In another data set the test system is Gerbillinae. In words: Percent inhibitory activity against ASMSP induced foot tapping response in gerbils after oral dose of 5 uM/kg. It counts as functional. In outline:
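Gerbils given antagonist orally at 5 μmol/kg 6 h before central (CNS) administration of ASMSP (100 pmol). Foot-tapping response compared with vehicle-only control animals; result expressed as percent inhibition.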

Another data set addresses Substance-P receptor (Homo sapiens, UniProt P25103). The data set can be described thus: In vitro binding affinity towards human Tachykinin receptor 1 was determined by using [3H]SP as a radioligand. Put shortly:
as §1

The test system of data set [1] is Substance-P receptor (Oryctolagus cuniculus). In words: In vitro binding affinity towards Tachykinin receptor 1 was determined using rabbit pulmonary artery tissues.
In data set [2] the target is T2, Substance-K receptor (Oryctolagus cuniculus) (UniProt P79218).
T2 sequence (whole entry): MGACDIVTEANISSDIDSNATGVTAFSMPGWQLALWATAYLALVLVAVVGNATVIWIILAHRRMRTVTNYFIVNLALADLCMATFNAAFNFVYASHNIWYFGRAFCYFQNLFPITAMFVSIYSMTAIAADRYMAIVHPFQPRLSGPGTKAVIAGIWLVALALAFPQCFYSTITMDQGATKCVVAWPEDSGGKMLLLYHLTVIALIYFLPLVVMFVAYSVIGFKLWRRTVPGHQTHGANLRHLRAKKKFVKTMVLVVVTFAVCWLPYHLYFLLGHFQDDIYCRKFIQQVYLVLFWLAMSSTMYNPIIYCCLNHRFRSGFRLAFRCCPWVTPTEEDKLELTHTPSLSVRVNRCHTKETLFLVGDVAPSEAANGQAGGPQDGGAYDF
The data set can be described thus: In vitro binding affinity towards Tachykinin receptor 2 using rabbit pulmonary artery tissues. Put shortly:
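Functional antagonism in isolated rabbit pulmonary artery (n = 2–6), reported as pKB. NK1 tested against agonist ASMSP with antagonist at 1 nM, or at 100 nM where antagonism was not purely competitive; NK2 tested against agonist BANK with antagonist at 1 μM. Where antagonism was not purely competitive, activity was taken as percent inhibition = 100 – maximum relaxation as % of control.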

Data set [3] can be described thus: Time for maximum plasma concentration was measured in dogs after an oral dose of 10 uM/kg. It counts as ADME, organism-based, Canis lupus familiaris. To be noted: dog. Put shortly:
(§2)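 Dogs (n = 3) dosed orally at 10–100 μmol/kg as a solution in 75% polyethylene glycol 400 in normal saline; iv bolus comparison at 1–10 μmol/kg. Blood taken via surgically implanted cannula or by venipuncture over 24 h; plasma analysed for unchanged compound by LC–MS.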

The nature of data set [4]: Maximum plasma concentration was measured in dogs after an oral dose of 10 umol/kg. It counts as ADME, organism-based, Canis lupus familiaris. Also on record: dose 10 umol/kg, route oral. To be noted: dog. In outline:
as §2

The nature of data set [5]: Area under plasma concentration time curve was measured in dogs after an oral dose of 10 uM/kg. It counts as ADME, organism-based, Canis lupus familiaris. To be noted: dog. Put shortly: as §2
A further data set concerns the target T3, Neuromedin-K receptor (Homo sapiens, UniProt P29371).
T3 sequence (P29371 whole entry): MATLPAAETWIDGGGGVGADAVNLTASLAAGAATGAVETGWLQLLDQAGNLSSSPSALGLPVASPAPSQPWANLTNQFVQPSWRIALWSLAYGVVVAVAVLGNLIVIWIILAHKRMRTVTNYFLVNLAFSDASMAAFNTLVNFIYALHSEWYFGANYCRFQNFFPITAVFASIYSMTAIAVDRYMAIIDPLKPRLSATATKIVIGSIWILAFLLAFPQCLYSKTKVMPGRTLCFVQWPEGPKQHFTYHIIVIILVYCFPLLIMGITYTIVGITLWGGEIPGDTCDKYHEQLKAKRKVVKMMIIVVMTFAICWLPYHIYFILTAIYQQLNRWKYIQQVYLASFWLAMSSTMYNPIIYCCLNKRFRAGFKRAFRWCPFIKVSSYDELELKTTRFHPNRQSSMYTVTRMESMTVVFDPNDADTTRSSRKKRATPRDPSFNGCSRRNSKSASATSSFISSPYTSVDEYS
The data set can be described thus: In vitro binding affinity towards human Tachykinin receptor 3 was determined by using [125I]MePhe-NKB as a radioligand. Put shortly: as §1

A short description of data set [6]: Bioavailability was measured in dogs after an oral dose of 10 uM/kg. To be noted: dog, in vivo, read-out: Bioavailabiility. It counts as ADME, organism-based, Canis lupus familiaris. Put shortly: as §2
Data set [7] is described as follows: Half-life was measured in dogs after an oral dose of 10 uM/kg. Format: ADME, organism-based, Canis lupus familiaris. The settings on record: dog, in vivo. Put shortly: as §2

Substance-P receptor, sequence (P25103 whole entry): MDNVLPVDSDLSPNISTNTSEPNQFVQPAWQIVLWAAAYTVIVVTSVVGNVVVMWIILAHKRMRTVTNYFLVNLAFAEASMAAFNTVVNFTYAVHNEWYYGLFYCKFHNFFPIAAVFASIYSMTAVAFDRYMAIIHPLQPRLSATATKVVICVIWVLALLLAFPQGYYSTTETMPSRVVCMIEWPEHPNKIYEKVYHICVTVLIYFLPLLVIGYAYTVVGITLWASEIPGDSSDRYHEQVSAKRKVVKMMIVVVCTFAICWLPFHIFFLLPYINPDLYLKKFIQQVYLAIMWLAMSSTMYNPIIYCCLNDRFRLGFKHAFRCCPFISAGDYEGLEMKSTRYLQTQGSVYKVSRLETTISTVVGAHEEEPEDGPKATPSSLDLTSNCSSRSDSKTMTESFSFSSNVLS

For orientation: Ki means a dissociation constant, usually derived from enzyme kinetics or from competition with a known ligand. A higher Ki goes with lower affinity. The Inhibition is the relative decrease from the control value, in per cent. The low end stands for a response near the control, the high end for a response far below the control. Consider `CCc1c(C#N)cc2ccccc2c1C(=O)N(C)C[C@@H](CCN1CCC(c2ccccc2[S@+](C)[O-])CC1)c1ccc(Cl)c(Cl)c1` (stereo in doubt; form 4), for which the values for the inhibition constant Ki at Substance-K receptor and on Substance-P receptor were 0.035 µM and 0.0004 µM, respectively. Further, the Inhibition with Gerbillinae is recorded as 13%.
Turning to `CCc1c(C#N)cc2ccccc2c1C(=O)N(C)C[C@@H](CCN1CCC(c2ccccc2[S@+](C)[O-])CC1)c1ccc(Cl)c(Cl)c1` (stereo in doubt; form 2) [listing 1 of 2 here], the results for the Ki on Substance-K receptor and on Substance-P receptor were 0.033 µM and 0.00694 µM, respectively. The compound also showed an Inhibition in the data set on Gerbillinae of 91%.
The pKB is the KB on a negative log10 scale, so that one unit is a factor of ten. Low values mean a high KB, high ones a low KB. `Cc1c(C#N)cc2ccccc2c1C(=O)N(C)C[C@@H](CCN1CCC(c2ccccc2[S@+](C)[O-])CC1)c1ccc(Cl)c(Cl)c1`: the negative logarithm of the KB (pKB) in [1] came to 9.06; in data set [2], 7.1.
`CN(C[C@@H](CCN1CCC(c2ccccc2[S@+](C)[O-])CC1)c1ccc(Cl)c(Cl)c1)C(=O)c1cc(C#N)cc2ccccc12` displayed a pKB in data set [2] of 8.3.
In [2], `CCc1c(C#N)cc2ccccc2c1C(=O)N(C)C[C@@H](CCN1CCC(c2ccccc2[S@+](C)[O-])CC1)c1ccc(Cl)c(Cl)c1` (stereo in doubt; form 2) [listing 2 of 2 here] returned a pKB of 6.25.
For the compound `CN(C[C@@H](CCN1CCC(c2ccccc2[S@+](C)[O-])CC1)c1ccc(Cl)c(Cl)c1)C(=O)c1c(-c2ccccc2)c(C#N)cc2ccccc12`, the pKB in [1] came out at 7.39; in data set [2], 7.27.
Consider `CCCc1c(C#N)cc2ccccc2c1C(=O)N(C)C[C@@H](CCN1CCC(c2ccccc2[S@+](C)[O-])CC1)c1ccc(Cl)c(Cl)c1`, for which the negative logarithm of the KB (pKB) in data set [1] was found to be 7.8; in [2] it was 6.72.
In the case of `CCc1c(C#N)cc2ccccc2c1C(=O)N(C)C[C@@H](CCN1CCC(c2ccccc2[S@+](C)[O-])CC1)c1ccc(Cl)c(Cl)c1` (stereo in doubt; form 3) [listing 1 of 2 here], the pKB in [2] is 6.83.
Usually Tmax stands for the time from dosing to the highest level. What is called Cmax is the peak of the concentration-time curve. The AUC is the area under the concentration-time curve, a measure of exposure. Low values mean low exposure, high ones high exposure. A word on the half-life: it is the time needed for the level to fall by half in the phase considered. Read a low half-life as rapid decline. Regarding `CCc1c(C#N)cc2ccccc2c1C(=O)N(C)C[C@@H](CCN1CCC(c2ccccc2[S@+](C)[O-])CC1)c1ccc(Cl)c(Cl)c1` (stereo in doubt; 3) [listing 1 of 2 here], the Ki on Substance-K receptor was found to be 0.037 µM; at Neuromedin-K receptor, 0.097 µM; on Substance-P receptor, 0.00124 µM. The Tmax in [3] was determined as 4 h. In the data set with Gerbillinae, the Inhibition was determined as 33%. Moreover, the maximum concentration (Cmax) in data set [4] came out at 662 ng/mL. Also, the AUC in data set [5] was determined as 6130 ng·h/mL. The bioavailability in data set [6] stood at 37.3%. The half-life in [7] is 5.9 h.
`CCc1c(C#N)cc2ccccc2c1C(=O)N(C)C[C@@H](CCN1CCC(c2ccccc2[S@+](C)[O-])CC1)c1ccc(Cl)c(Cl)c1` (stereo in doubt; form 1) [listing 1 of 2 here]: the negative logarithm of the KB (pKB) in [2] worked out at 7.11.
With `CCc1c(C#N)cc2ccccc2c1C(=O)N(C)C[C@@H](CCN1CCC(c2ccccc2[S@+](C)[O-])CC1)c1ccc(Cl)c(Cl)c1` (stereo in doubt; form 3) [listing 2 of 2 here], the Ki at Substance-K receptor was 0.022 µM; on Substance-P receptor, 0.00294 µM. Moreover, the Inhibition in the data set with Gerbillinae is reported as 0.3%.
`CC(C)Cc1c(C#N)cc2ccccc2c1C(=O)N(C)C[C@@H](CCN1CCC(c2ccccc2[S@+](C)[O-])CC1)c1ccc(Cl)c(Cl)c1`: the negative logarithm of the KB (pKB) was found to be 7.23 in data set [1] and 6.35 in [2].
Regarding `CCc1c(C#N)cc2ccccc2c1C(=O)N(C)C[C@@H](CCN1CCC(c2ccccc2[S@+](C)[O-])CC1)c1ccc(Cl)c(Cl)c1` (stereo in doubt; 3) [listing 2 of 2 here], the pKB in data set [2] stood at 7.31.
`CCc1c(C#N)cc2ccccc2c1C(=O)N(C)C[C@@H](CCN1CCC(c2ccccc2[S@+](C)[O-])CC1)c1ccc(Cl)c(Cl)c1` (stereo in doubt; form 1) [listing 2 of 2 here]: the figures for the inhibition constant Ki on Substance-K receptor and on Substance-P receptor were 0.023 µM and 0.00171 µM, respectively. Moreover, in the data set on Gerbillinae, the Inhibition amounted to 1.4%.
